From ChEMBL document CHEMBL1124160, “Synthetic aci-reductones: 3,4-dihydroxy-2H-1-benzopyran-2-ones and their cis- and trans-4a,5,6,7,8,8a-hexahydro diastereomers. Antiaggregatory, antilipidemic, and redox properties compared to those of the 4-substituted 2-hydroxytetronic acids” (J Med Chem, 1988)

Columns and labels:
Assay type in all cases: functional, organism-based; call rule not given here
Homo sapiens [1] = species: Homo sapiens; test: Inhibition of adenosine diphosphate (ADP) induced human platelet aggregation
Method in brief: (§1)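 Human platelet-rich plasma from drug-free volunteers (no medication ≥10 days). Compounds prepared fresh in N2-deoxygenated 10 mM sodium phosphate/0.9% NaCl pH 7.4 (one in DMSO, final 0.14%), added 1 min before inducer: ADP 1–5 μM, AA 0.2–1 mM or U46619 0.3–0.5 μM. Turbidometric aggregometry; IC50 from light-transmittance amplitude at 6 min (ADP, secondary wave) or 4 min (AA, U46619); mean ± SEM over donors.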

Homo sapiens [2] = species: Homo sapiens; test: Inhibition of arachidonic acid (AA) induced human platelet aggregation; method in brief: as §1
Homo sapiens [3] = species: Homo sapiens; test: Inhibition of U-46,619 induced serotonin secretion
Method in brief: (§2)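 Platelets in human platelet-rich plasma prelabeled with [14C]serotonin; dense-granule secretion read as released radioactivity. Compounds in deoxygenated 10 mM sodium phosphate/0.9% NaCl pH 7.4, given 1 min before ADP (1–5 μM), AA (0.2–1 mM) or U46619 (0.3–0.5 μM). Top drug levels 4000–5000 μM; mean ± SEM across donors.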

Homo sapiens [4] = species: Homo sapiens; test: Inhibition of arachidonic acid (AA) induced serotonin secretion; method in brief: as §2
Homo sapiens [5] = species: Homo sapiens; test: Inhibition of U-46,619 induced human platelet aggregation; method in brief: as §1
Homo sapiens [6] = species: Homo sapiens; test: Inhibition of adenosine diphosphate (ADP) induced serotonin secretion; method in brief: as §2
Homo sapiens [7] = species: Homo sapiens; test: Inhibition of U-46,619 induced serotonin secretion; c=No response; method in brief: as §2

| Structure (SMILES) | IC50 (Homo sapiens [1]) [mM] | IC50 (Homo sapiens [2]) [mM] | IC50 (Homo sapiens [3]) [mM] | IC50 (Homo sapiens [4]) [mM] | IC50 (Homo sapiens [5]) [mM] | IC50 (Homo sapiens [6]) [mM] | IC50 (Homo sapiens [7]) |
| --- | --- | --- | --- | --- | --- | --- | --- |
| O=c1c(O)c(O)oc2ccc(O)cc12 | 1.42 | 3.51 | > 4 | 3.41 | > 4 | 1.52 |  |
| O=C1C(O)=C(O)OC1c1ccc(Cl)cc1 (configuration not stated) | 1.09 | > 4 | > 4 | > 4 | > 4 | 1.21 |  |
| O=C1C(O)=C(O)OC12CCCC2 | > 4 | > 4 | > 4 | > 4 | > 4 | > 4 |  |
| O=C1C(O)=C(O)OC12CCCCC2 | > 3.3 | > 4 | > 4 | > 4 | > 4 | > 3 |  |
| O=c1c(O)c(O)oc2cc3c(cc12)OCO3 | 0.426 | 3.98 | 0.744 | 1.55 | 1.11 | 0.389 |  |
| O=C1C(O)=C(O)OC2CCCCC12 (configuration not stated) | 0.447 | > 4 | > 4 | > 4 | > 4 | 0.406 |  |
| O=c1c(O)c(O)oc2ccccc12 | 0.531 | 0.561 | 3.98 | 0.925 | 3.41 | 0.472 |  |
| O=c1c(O)c(O)oc2ccc(-c3ccccc3)cc12 | 0.522 | 0.253 | 0.345 | 0.407 | 0.422 | 0.45 |  |
| CC(C)(C)c1cc2oc(O)c(O)c(=O)c2cc1O | 1.65 | > 4 | > 4 | > 4 | > 4 | 2.18 |  |
| O=c1c(O)c(O)oc2ccc(Cl)cc12 | 0.498 | 0.78 |  | 1.13 | 1.4 | 0.513 |  |
| O=C1C(O)=C(O)OC2CCCC[C@H]12 (some centres not stated) | 0.481 | > 4 |  | > 4 | 3.09 | 0.492 | Not Active |
| CC(=O)Oc1ccccc1C(=O)O [ASPIRIN] | 0.059 | 0.089 |  | 0.095 |  | 0.05 |  |
| CC(C)(Oc1ccc(Cl)cc1)C(=O)O [CLOFIBRIC ACID] |  | > 3.2 | 3.08 | > 3.5 | > 4 |  |  |
| COc1ccc2c(c1)c(CC(=O)O)c(C)n2C(=O)c1ccc(Cl)cc1 [INDOMETHACIN] | 0.0008 | 0.001 |  | 0.001 |  | 0.0007 |  |
